Calls of active or inactive are those of the source. No rule for the calls is given here. Bounds are passed on as bounds.

System in one series: not listed separately
Briefly: Cytotoxicity against mock-infected human MT4 cells assessed as reduction in cell viability after 96 hrs by MTT assay. The series is classed as cell-based.
Conditions: not given
An outline of the steps:
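Exponentially growing MT-4 cells seeded at 1 × 10^5 cells/mL in RPMI-1640 with 10% FCS, penicillin and streptomycin, with or without serial compound dilutions. Incubated at 37 °C, 5% CO2; viability read by MTT after 96 h. CC50 is the concentration reducing mock-infected cell viability by 50%.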
Background: Formazan colour is commonly taken as a measure of viable cells.
`CCOC(=O)c1ccc(/N=N/C=C/N2CCCC2)cc1`: the CC50 (commonly the concentration that lowers cell viability or growth by half) at 96 h was 26 µM.
`C(=C\N1CCN(c2ccccc2)CC1)/N=N/c1ccccc1`: the CC50 at 96 h was determined as 15 µM.
The same measure, in the same setting: then `FC(F)(F)c1cc(/N=N\C2=C3CCCCN3CCC2)ccc1Cl`, with 19 µM; and `CN1C=C(/N=N/c2ccccc2Cl)CCC1`, with over 100 µM; and `O=[N+]([O-])c1cccc(/N=N\C2=C3CCCCN3CCC2)c1`, with 37 µM.
For the molecule `CN1C=C(/N=N/c2cc(C(F)(F)F)cc(C(F)(F)F)c2)CCC1`, the CC50 at 96 h is over 100 µM.
As for `CN1C=C(/N=N/c2ccc(F)cc2)CCC1`, the CC50 at 96 h is at least 100 µM.

System in the next series: not listed separately
Briefly: Cytotoxicity against mock-infected MDBK cells assessed as reduction in cell viability after 96 hrs by MTT assay. The series is classed as cell-based, Bos taurus. To be noted: cattle. An outline of the steps: (§1)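 Cytotoxicity run in parallel with the antiviral assays. MDBK seeded at 6 × 10^5 and BHK at 1 × 10^6 cells/mL in maintenance medium with or without serial compound dilutions. Incubated 48–96 h at 37 °C, 5% CO2, then viability read by MTT. CC50 is the concentration reducing mock-infected cell viability by 50%.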
As to `CCOC(=O)c1ccc(/N=N/C=C/N2CCCC2)cc1`, the CC50 at 96 h is 100 µM.
For the molecule `C(=C\N1CCN(c2ccccc2)CC1)/N=N/c1ccccc1`, the CC50 at 96 h stood at 5 µM.
As to `FC(F)(F)c1cc(/N=N\C2=C3CCCCN3CCC2)ccc1Cl`, the CC50 at 96 h turned out to be 35 µM.
On the same count and under the same terms, then `CN1C=C(/N=N/c2ccccc2Cl)CCC1`, with over 100 µM; and `O=[N+]([O-])c1cccc(/N=N\C2=C3CCCCN3CCC2)c1`, with over 100 µM; and `CN1C=C(/N=N/c2cc(C(F)(F)F)cc(C(F)(F)F)c2)CCC1`, with 64 µM.
Take `CN1C=C(/N=N/c2ccc(F)cc2)CCC1`: the CC50 at 96 h turned out to be 48 µM.

The subject of the next series is Bovine viral diarrhea virus 1. As to the kind of experiment: Antiviral activity against BVDV infected in MDBK cells assessed as protection against virus-induced cytopathogenicity after 4 days by MTT assay. It counts as functional, organism-based. Conditions: Bovine viral diarrhea virus isolates and strains, 96 h. An outline of the steps:
(§2)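 MDBK (BVDV) or BHK-21 (YFV) cells were seeded at 3 × 10^4 or 5 × 10^4 cells/well respectively and grown overnight to confluent monolayers at 37 °C in 5% CO2. Monolayers were infected at m.o.i. 0.01 in serum-free medium. After 1 h, MEM Earle's with 1% FCS was added, with or without serial compound dilutions. After 3–4 days at 37 °C, viability was read by MTT. EC50 was taken as 50% protection from virus-induced cytopathogenicity.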
(In general: Damage to the host cells serves as the signal in cytopathic effect assays.)
With `CCOC(=O)c1ccc(/N=N/C=C/N2CCCC2)cc1`, the EC50 (commonly the concentration at which the effect is half-maximal) is over 100 µM.
As for `C(=C\N1CCN(c2ccccc2)CC1)/N=N/c1ccccc1`, the EC50 is over 5 µM.
Take `FC(F)(F)c1cc(/N=N\C2=C3CCCCN3CCC2)ccc1Cl`: the EC50 was over 35 µM.
In the case of `CN1C=C(/N=N/c2ccccc2Cl)CCC1`, the EC50 is 100 µM.
As for `O=[N+]([O-])c1cccc(/N=N\C2=C3CCCCN3CCC2)c1`, the EC50 was found to be 100 µM.
Take `CN1C=C(/N=N/c2cc(C(F)(F)F)cc(C(F)(F)F)c2)CCC1`: the EC50 is over 64 µM.
As for `CN1C=C(/N=N/c2ccc(F)cc2)CCC1`, the EC50 was over 48 µM.

System in the next series: not listed separately
As to the kind of experiment: Cytotoxicity against mock-infected BHK cells assessed as reduction in cell viability after 96 hrs by MTT assay. The series is classed as cell-based, Mesocricetus auratus. Conditions: hamster. An outline of the steps: as §1
As to `CCOC(=O)c1ccc(/N=N/C=C/N2CCCC2)cc1`, the CC50 at 96 h is over 100 µM.
Same read-out and setting: then `C(=C\N1CCN(c2ccccc2)CC1)/N=N/c1ccccc1`, with 60 µM; and `FC(F)(F)c1cc(/N=N\C2=C3CCCCN3CCC2)ccc1Cl`, with 41 µM.
Consider `CN1C=C(/N=N/c2ccccc2Cl)CCC1`, for which the 50% cytotoxic concentration (CC50) at 96 h is over 100 µM.
On to `O=[N+]([O-])c1cccc(/N=N\C2=C3CCCCN3CCC2)c1`, for which the CC50 at 96 h came out at 87 µM.
In the case of `CN1C=C(/N=N/c2cc(C(F)(F)F)cc(C(F)(F)F)c2)CCC1`, the CC50 at 96 h was 82 µM.
With `CN1C=C(/N=N/c2ccc(F)cc2)CCC1`, the CC50 at 96 h came to 90 µM.

The subject of the next series is Yellow fever virus. Briefly: Antiviral activity against YFV infected in BHK21 cells assessed as protection against virus-induced cytopathogenicity after 4 days by MTT assay. The series is classed as functional, organism-based. Conditions: BHK-21, 96 h. A digest of the protocol:
as §2
As to `CCOC(=O)c1ccc(/N=N/C=C/N2CCCC2)cc1`, the EC50 is over 100 µM.
With `C(=C\N1CCN(c2ccccc2)CC1)/N=N/c1ccccc1`, the EC50 was 42 µM.
Take `FC(F)(F)c1cc(/N=N\C2=C3CCCCN3CCC2)ccc1Cl`: the EC50 is over 41 µM.
Still for that read-out and setting: then `CN1C=C(/N=N/c2ccccc2Cl)CCC1`, with over 100 µM; and `O=[N+]([O-])c1cccc(/N=N\C2=C3CCCCN3CCC2)c1`, with over 87 µM; and `CN1C=C(/N=N/c2cc(C(F)(F)F)cc(C(F)(F)F)c2)CCC1`, with over 82 µM.
For the molecule `CN1C=C(/N=N/c2ccc(F)cc2)CCC1`, the EC50 is over 90 µM.

System in the next series: not listed separately
Briefly: Cytotoxicity against mock-infected african green monkey Vero76 cells assessed as reduction in cell viability after 96 hrs by MTT assay. The series is classed as cell-based, Vero. To be noted: chlorocebus sabaeus.
As for `CCOC(=O)c1ccc(/N=N/C=C/N2CCCC2)cc1`, the CC50 at 96 h was over 100 µM.
Still for that read-out and setting: then `C(=C\N1CCN(c2ccccc2)CC1)/N=N/c1ccccc1`, with 50 µM.
As for `FC(F)(F)c1cc(/N=N\C2=C3CCCCN3CCC2)ccc1Cl`, the CC50 at 96 h is over 100 µM.
Take `CN1C=C(/N=N/c2ccccc2Cl)CCC1`: the CC50 at 96 h is over 100 µM.
`O=[N+]([O-])c1cccc(/N=N\C2=C3CCCCN3CCC2)c1`: the CC50 at 96 h stood at 90 µM.
Turning to `CN1C=C(/N=N/c2cc(C(F)(F)F)cc(C(F)(F)F)c2)CCC1`, the CC50 at 96 h is over 100 µM.
As to `CN1C=C(/N=N/c2ccc(F)cc2)CCC1`, the CC50 at 96 h stood at 77 µM.

The subject of the next series is Coxsackievirus B2. As to the kind of experiment: Antiviral activity against CVB2 infected in Vero76 cells assessed as reduction in virus plaque formation after 4 days by MTT assay. It counts as functional, organism-based. Conditions: Enterovirus B, Vero 76, 96 h.
Turning to `CCOC(=O)c1ccc(/N=N/C=C/N2CCCC2)cc1`, the EC50 stood at 50 µM.
For `C(=C\N1CCN(c2ccccc2)CC1)/N=N/c1ccccc1`, the EC50 was found to be 5 µM.
For `FC(F)(F)c1cc(/N=N\C2=C3CCCCN3CCC2)ccc1Cl`, the EC50 stood at 64 µM.
On to `CN1C=C(/N=N/c2ccccc2Cl)CCC1`, for which the EC50 is over 100 µM.
Take `O=[N+]([O-])c1cccc(/N=N\C2=C3CCCCN3CCC2)c1`: the EC50 stood at 71 µM.
Turning to `CN1C=C(/N=N/c2cc(C(F)(F)F)cc(C(F)(F)F)c2)CCC1`, the EC50 is over 100 µM.
For the molecule `CN1C=C(/N=N/c2ccc(F)cc2)CCC1`, the EC50 stood at 53 µM.

The next series concerns Respiratory syncytial virus. As to the kind of experiment: Antiviral activity against RSV infected in Vero76 cells assessed as reduction in virus plaque formation after 4 days by MTT assay. The series is classed as functional, organism-based. To be noted: human respiratory syncytial virus, Vero 76, 96 h.
On to `CCOC(=O)c1ccc(/N=N/C=C/N2CCCC2)cc1`, for which the EC50 was over 100 µM.
Turning to `C(=C\N1CCN(c2ccccc2)CC1)/N=N/c1ccccc1`, the EC50 was determined as 11 µM.
Regarding `FC(F)(F)c1cc(/N=N\C2=C3CCCCN3CCC2)ccc1Cl`, the 50% effective concentration (EC50) is over 100 µM.
Regarding `CN1C=C(/N=N/c2ccccc2Cl)CCC1`, the EC50 was over 100 µM.
Same read-out and setting: then `O=[N+]([O-])c1cccc(/N=N\C2=C3CCCCN3CCC2)c1`, with over 90 µM.
Regarding `CN1C=C(/N=N/c2cc(C(F)(F)F)cc(C(F)(F)F)c2)CCC1`, the EC50 is over 100 µM.
Consider `CN1C=C(/N=N/c2ccc(F)cc2)CCC1`, for which the EC50 is 30 µM.

A further series has as its system Poliovirus 1. Briefly: Antiviral activity against Sb1 virus infected in Vero76 cells assessed as reduction in virus plaque formation after 4 days by MTT assay. It counts as functional, organism-based. To be noted: Enterovirus C, Sabin, Vero 76, 96 h.
As for `CCOC(=O)c1ccc(/N=N/C=C/N2CCCC2)cc1`, the EC50 was over 100 µM.
Regarding `C(=C\N1CCN(c2ccccc2)CC1)/N=N/c1ccccc1`, the EC50 was over 50 µM.
Still for that read-out and setting: then `FC(F)(F)c1cc(/N=N\C2=C3CCCCN3CCC2)ccc1Cl`, with over 100 µM.
Regarding `CN1C=C(/N=N/c2ccccc2Cl)CCC1`, the EC50 was found to be 8 µM.
As for `O=[N+]([O-])c1cccc(/N=N\C2=C3CCCCN3CCC2)c1`, the EC50 was determined as 20 µM.
Still for that read-out and setting: then `CN1C=C(/N=N/c2cc(C(F)(F)F)cc(C(F)(F)F)c2)CCC1`, with over 100 µM.
Turning to `CN1C=C(/N=N/c2ccc(F)cc2)CCC1`, the EC50 is over 77 µM.

In the next series the test system is Human immunodeficiency virus 1. Briefly: Antiviral activity against HIV1 infected in MT4 cells assessed as virus-induced cytopathogenicity after 4 days. The series is classed as functional, organism-based.
Conditions: not given
Regarding `CCOC(=O)c1ccc(/N=N/C=C/N2CCCC2)cc1`, the outcome was inactive.
As to `C(=C\N1CCN(c2ccccc2)CC1)/N=N/c1ccccc1`, the outcome was inactive.
For the molecule `FC(F)(F)c1cc(/N=N\C2=C3CCCCN3CCC2)ccc1Cl`, the result was inactive.
As for `CN1C=C(/N=N/c2ccccc2Cl)CCC1`, the result was inactive.
`O=[N+]([O-])c1cccc(/N=N\C2=C3CCCCN3CCC2)c1`: the outcome was inactive.
In the case of `CN1C=C(/N=N/c2cc(C(F)(F)F)cc(C(F)(F)F)c2)CCC1`, the result was inactive.
As for `CN1C=C(/N=N/c2ccc(F)cc2)CCC1`, the result was inactive.

For the next series, the system named is Vaccinia virus. As to the kind of experiment: Antiviral activity against VV infected in Vero76 cells assessed as reduction in virus plaque formation after 4 days by MTT assay. The series is classed as functional, organism-based. To be noted: Orthopoxvirus vaccinia; Vero 76.
As to `CCOC(=O)c1ccc(/N=N/C=C/N2CCCC2)cc1`, the outcome was inactive.
For `C(=C\N1CCN(c2ccccc2)CC1)/N=N/c1ccccc1`, the outcome was inactive.
As for `FC(F)(F)c1cc(/N=N\C2=C3CCCCN3CCC2)ccc1Cl`, the outcome was inactive.
Take `CN1C=C(/N=N/c2ccccc2Cl)CCC1`: the result was inactive.
Take `O=[N+]([O-])c1cccc(/N=N\C2=C3CCCCN3CCC2)c1`: the outcome was inactive.
Regarding `CN1C=C(/N=N/c2cc(C(F)(F)F)cc(C(F)(F)F)c2)CCC1`, the result was inactive.
Turning to `CN1C=C(/N=N/c2ccc(F)cc2)CCC1`, the outcome was inactive.

For a further series, the system named is Vesicular stomatitis virus. As to the kind of experiment: Antiviral activity against VSV infected in Vero76 cells assessed as reduction in virus plaque formation after 4 days by MTT assay. The series is classed as functional, organism-based. To be noted: Vero 76.
Take `CCOC(=O)c1ccc(/N=N/C=C/N2CCCC2)cc1`: the outcome was inactive.
Consider `C(=C\N1CCN(c2ccccc2)CC1)/N=N/c1ccccc1`, for which the outcome was inactive.
On to `FC(F)(F)c1cc(/N=N\C2=C3CCCCN3CCC2)ccc1Cl`, for which the outcome was inactive.
In the case of `CN1C=C(/N=N/c2ccccc2Cl)CCC1`, the outcome was inactive.
Turning to `O=[N+]([O-])c1cccc(/N=N\C2=C3CCCCN3CCC2)c1`, the outcome was inactive.
`CN1C=C(/N=N/c2cc(C(F)(F)F)cc(C(F)(F)F)c2)CCC1`: the outcome was inactive.
For the molecule `CN1C=C(/N=N/c2ccc(F)cc2)CCC1`, the outcome was inactive.

The values are drawn from ChEMBL document CHEMBL1144182, “Antimicrobial and cytotoxic arylazoenamines. Part III: antiviral activity of selected classes of arylazoenamines” (Bioorg Med Chem, 2008).
